Test results: PubChem BioAssay AID624084 (The Scripps Research Institute Molecular Screening Center, 2012)

Molecular target: metallo-beta-lactamase IMP-1 (Pseudomonas aeruginosa)
Assay: inhibition constants against purified IMP-1 – biochemical, absorbance, Ki and Km, nonselective VIM-2 MBL inhibitor project, late-stage follow-up (AID 624084)
Conditions: recombinant IMP-1, nitrocefin hydrolysis absorbance 495 nm, kinetic
Method in brief: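 Material: IMP-1 enzyme; input: 0.1 nM IMP-1; medium: pH 7.1 HEPES, ZnSO4, Brij 35; incubation: 6 min read, room temperature; detection: kinetic absorbance, 495 nm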

Work on `CN1CCN(NC(=O)CN2C(=O)/C(=C/c3c(Cl)ccc(Cl)c3Cl)SC2=S)CC1` yielded a Ki of 930 nM.
